# Assay outcomes (PubChem BioAssay)
# Calb FLC: C. albicans growth modulation with fluconazole. 300,000 tested, 0.57% active. growth inhibition, % (concentration not given with the values). C. albicans CaCi-2 (fluconazole-resistant clinical isolate) + fluconazole, Alamar Blue growth, 48 h;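 active = growth inhibition above about 58% in most replicates, limit read from the data, passing the limit was not always enough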;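 note: all wells also contain fluconazole at 8 µg/ml as a sub-toxic cotreatment; 0% = median of DMSO wells and 100% = median of geldanamycin control wells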
# Beta apoptosis: blocks beta cell apoptosis | INS-1E cytokine-induced death, ATP luminescence, 48 h; percent of positive-control rescue, neutral wells zero | AID 435005 | protection from apoptosis, % (no concentration beside the values) | 300,000 tested, 0.8% active;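 active = Every replicate reaches about 75%, or at least half do and their mean reaches it too, limit read from the data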;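 note: 0% = cytokine-treated negative control wells and 100% = positive control rescue; higher means more ATP so stronger rescue from cytokine killing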
# H9c2 TAG inh: reduces triacylglycerol accumulation in H9c2 cells; Nile Red lipid (TAG) fluorescence; cells loaded with 200 µM oleic acid; 230,000 tested, 0.66% active; inhibition, % at 12.5 µM;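 active = pattern-corrected inhibition of lipid staining of at least 50% with the nuclear-stain viability signal not falling by more than 50%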;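 note: 0% = DMSO wells and 100% = triacsin C control wells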
# T cruzi inh: T. cruzi replication inhibition. T. cruzi beta-gal in NIH3T3, luminescence, 90 h. inhibition, % (concentration not given with the values). 300,000 tested, 1.4% active. AID 1885;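 active = mean inhibition across valid replicates above about 55%, limit read from the data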;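 note: signal also drops with host cell toxicity which is not excluded here; 0% = plate median of DMSO wells and 100% = zero luminescence signal; higher percent means less beta-gal luminescence so fewer parasites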
#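 Read-out: Parasite load inhibition, % | Test system: Mouse NIH/3T3 fibroblasts infected with β-gal-expressing T. cruzi Tulahuen C4 | Amount: 5,000 cells/well | Medium: DMEM, 2% fetal bovine serum | Signal: GalScreen β-gal luminescence, detergent lysis, 60 min | Timing: 3 h attach, ≥90 h co-culture | Also added: Tulahuen C4 trypomastigotes, 5000/well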
# A1 inh: inhibitors of the anti-apoptotic protein A1, read as caspase activation | AID 2462 | MEF A1-2A-BIM cells, Caspase-Glo 3/7 luminescence, 3 h; percent of clofoctol response, vehicle zero | caspase activation, % (concentration not given with the values) | 330,000 tested, 0.066% active;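 active = over half of replicate activation scores above 10%, or exactly half above 10 with the replicate mean above 10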
# CSC inhib: blocks cancer stem cells; AID 2717; inhibition, % at 7.5 µM; cancer stem cell-like cells viability, luminescence; 300,000 tested, 1.1% active; in the data active = inhibition above about 75%; tested in HMLE shEcad cells
# * hit, by the source's call; ? = inconclusive; / = no result given; ! = a repeat was not active. This is a sample that favours compounds with a hit; in the whole collection about 3.1% have one here.
SMILES,Calb FLC,Beta apoptosis,H9c2 TAG inh,T cruzi inh,A1 inh,CSC inhib
O=C(CN1CCOCC1)N/N=C/c1c(O)ccc2ccccc12,-29,84*,/,8,0,15
Cc1ccc(Sc2c(O)c3ccccc3n(C)c2=O)cc1,-3,/,/,-5,/,/
Cc1cc(SCC(=O)Nc2ccc3[nH]c(=O)[nH]c3c2)nc2ccccc12,/,-7,4,/,0,20
CCOC(=O)c1c(-c2cccs2)csc1NC(=O)COC(=O)c1c(C)noc1C,30,9,/,17,0,11
CC(C)(C)c1ccc(C(O)CCCN2CCC(C(O)(c3ccccc3)c3ccccc3)CC2)cc1 (stereo unspecified),/,?,62*,26,1,10
N/C(=N\NC(=O)c1sccc1OCc1ccc(Cl)cc1Cl)c1ccccn1,?,78*,/,46,-1,-3
COCCN(C(=O)COC(=O)CCc1ccccc1)c1c(N)n(Cc2ccccc2)c(=O)[nH]c1=O,/,/,3,/,/,/
CC1CCCCC12NC(=O)N(CC(=O)Nc1ccc(OC(F)F)cc1)C2=O (stereo unspecified),/,-4,-6,/,-1,-10
O=C(c1c[nH]c2ccccc12)N1CCN(Cc2ccccc2)CC1,21,5,-4,-5,0,1
COc1cc(C(=O)NNC(=O)COc2ccc(Cl)cc2)ccc1OCC(=O)N1CCOCC1,/,-3,-18,/,-1,8
CC(=O)c1c(C)nc(-c2cccc([N+](=O)[O-])c2)n1O,76*,-5,5,-7,0,-5
C/C(=N\NC(=O)c1ccc(-n2cnnn2)cc1)c1ccc(Cl)cc1,/,6,-8,/,0,-8
O=C(COc1ccc(S(=O)(=O)N2CCOCC2)cc1Cl)NC1CCCCC1,2,-3,19,4,1,2
COC(=O)c1cc(=O)n(Cc2ccco2)c(=Nc2ccc(F)c(Cl)c2)s1,0,14,30,50,1,94*
N#Cc1c(-c2ccc(Cl)cc2)cc(-c2ccccc2)nc1SCC(=O)O,88*,3,-7,7,1,32
Cc1cccc2cc(CN(Cc3ccc(F)cc3)Cc3nnnn3C3CCCC3)c(=O)[nH]c12,9,2,/,56*,-1,30
COc1ccc(OC)c(C(=O)CSc2nccc(-c3ccc(Br)cc3)n2)c1,15,-8,/,29,0,79*
CCN(C[C@H]1N[C@@](Cc2ccccc2)(C(=O)OC)[C@H]2C(=O)N(Cc3ccccc3)C(=O)[C@@H]12)C(=O)COc1ccccc1,/,-3,6,/,0,-7
CCOC(=O)c1c(NC(=O)CSc2nnnn2-c2ccccc2)sc2c1CC(C)(C)NC2(C)C,3,-1,26,73*,0,39
CN1CCN(Cc2ccc(Sc3ccc(Cl)cc3)c([N+](=O)[O-])c2)CC1,16,4,-36,66*,1,86*
Cc1cc(C)n(S(=O)(=O)c2ccccc2[N+](=O)[O-])n1,15,-5,/,-7,0,-9
N#CCn1nnc(-c2ccc3c(c2)OCO3)n1,16,-8,1,1,6.7*,5
Cc1nc2ccccc2c(=O)n1/N=C/c1ccc2ccccc2c1O,-2,115*,15,24,0,20
O=C(Nc1nc2c(s1)CCCC2)c1ccc(S(=O)(=O)N2CCCc3ccccc32)cc1,0,44,/,60*,0,4
Cc1ccc2nc(N(CCCN(C)C)C(=O)CCc3ccccc3)sc2c1,-4,0,/,45,-1,5
O=S(=O)(c1ccc(NCCOc2ccccc2)nc1)N1CCCC1,/,8,-26,/,-1,/
CC(C)(C)n1nnnc1C(c1cccnc1)N(Cc1ccccc1)Cc1ccco1 (stereo unspecified),6,-3,16,14,1,7
COc1cc(-c2nc3ccc4ccccc4c3c3c2CCC3)ccc1O,-3,2,/,27,0,78*
